The results in this text go back to ChEMBL document CHEMBL1138226, “Biological mechanisms of action of novel C-10 non-acetal trioxane dimers in prostate cancer cell lines” (2006).

The source made the active and inactive calls. The calls are words filed in the database; no cut-off is given here. Where only a bound is given, the exact number is not on record here.

Test [1] deals with LNCaP. The test is described as follows: Cell cycle arrest in LNCaP cells by accumulation at G2/M phase at 50 nM after 72 hrs by PI staining. The test is classed as functional, cell-based. The following applies: Homo sapiens. The gist of the method:
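Sub-confluent LNCaP (RPMI, 10% FBS, 37 °C, 5% CO2) exposed to 50 nM or ethanol vehicle (≤0.002%) for 72 h; harvested, fixed in ice-cold 70% ethanol ≥30 min at 4 °C; ~10^6 cells stained with PI (10 μg/mL) plus RNase A (100 μg/mL) 30 min in dark; FACS; % cells in G0/G1, S, G2/M, mean of three independent experiments ± SEM.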

Test [2] has as its system LNCaP. As to the kind of experiment: Growth inhibition of human LNCaP cells after 72 hrs by MTT assay. It counts as functional. The gist of the method: (§1)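 Seeded overnight at C1A 2500, C2H 1500 or LNCaP 10,000 cells/well, then exposed to a range of concentrations or ethanol vehicle for 72 h. MTT added for 4 h, cells solubilized in 20% SDS/0.02 N HCl, absorbance read at 570 nm. Concentration for 50% growth inhibition (GI50) calculated. Replicate wells ± SD; ≥3 independent experiments.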

In test [3] the test system is LNCaP. The test is described as follows: Growth inhibition of human LNCaP cells at 100 nM after 72 hrs by MTT assay. The test is classed as functional. The gist of the method: as §1
The next test relates to TRAMP-C1A. The test is described as follows: Growth inhibition of mouse C1A cells after 72 hrs by MTT assay. It counts as functional. Summed up:
as §1

Test [4] deals with TRAMP-C2H. As to the kind of experiment: Growth inhibition of mouse C2H cells after 72 hrs by MTT assay. The test is classed as functional. The gist of the method: as §1
For test [5], the system named is LNCaP. As to the kind of experiment: Induction of late apoptosis in LNCaP cells at 50 nM after 72 hrs relative to control by V-PE/7-AAD staining. The following applies: Homo sapiens. The test is classed as functional, cell-based. Summed up: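 Sub-confluent LNCaP treated 72 h with 50 nM or ethanol vehicle; trypsinized, washed twice in ice-cold PBS, stained with annexin V-PE and 7-AAD 15 min in dark, analysed by FACS; late stage scored as annexin V plus 7-AAD positive; mean fold increase ± SEM normalized to control (=1.0), ANOVA.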

In test [6] the test system is LNCaP. The test is described as follows: Increase in p53 expression in LNCaP cells at 50 nM after 72 hrs relative to control by Western blot analysis. Particulars: Homo sapiens. It counts as functional, cell-based. The gist of the method: (§2)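 Sub-confluent LNCaP cells given 50 nM or ethanol vehicle for 72 h. Lysed in Triton X-100/SDS buffer with protease and phosphatase inhibitors, run on SDS-PAGE, blotted to PVDF, probed overnight at 4 °C, detected by HRP chemiluminescence. Bands quantified by densitometry, normalized to actin and expressed relative to control.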

Test [7] has as its system LNCaP. As to the kind of experiment: Inhibition of DNA synthesis in human LNCaP cells at 50 nM after 72 hrs by BrdU incorporation assay. The test is classed as functional. More on the design: scale not given: the % may be the effect or the level left. Summed up: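 LNCaP cells given 50 nM or vehicle for 72 h, pulsed 30 min with 100 μg/mL BrdU plus 1 μg/mL FdU. Cells fixed, DNA denatured with 2 N HCl, neutralized with borate pH 8.5, stained with anti-BrdU and Alexa 488 secondary plus PI, then read by flow cytometry. Normalized to control ± SEM; ANOVA.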

The target in test [8] is Cyclin-dependent kinase 2 (Homo sapiens) (UniProt P24941). As to the kind of experiment: Inhibition of CDK2 kinase activity assessed as decrease in histone H1 phosphorylation in LNCaP cells at 50 nM after 72 hrs by Western blot analysis. It counts as functional, cell-based. The gist of the method:
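LNCaP cells given 50 nM or vehicle for 72 h, lysed in NP40 buffer. Lysate (100 μg) immunoprecipitated overnight at 4 °C with cdk2 antibody on protein A/G beads. Beads incubated 30 min at 30 °C with 2 μg histone H1, 20 μM ATP and 5 μCi [γ-32P]ATP. Reaction resolved by SDS-PAGE and phospho-H1 detected by autoradiography, with cdk2 immunoblot alongside.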

For test [9], the system named is LNCaP. As to the kind of experiment: Increase in p27 expression in LNCaP cells at 50 nM after 72 hrs relative to control by Western blot analysis. The test is classed as functional, Homo sapiens. Summed up: as §2
Test [10] concerns TRAMP-C2H. As to the kind of experiment: Inhibition of DNA synthesis in mouse C2H cells at 50 nM after 72 hrs by BrdU incorporation assay. The test is classed as functional. More on the design: scale not given: the % may be the effect or the level left. Summed up: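 Sub-confluent C2H cells given 50 nM or vehicle for 72 h, labelled with BrdU for 4 h, incorporation measured by colorimetric BrdU ELISA at 370 nm. Expressed as % of control ± SEM; ANOVA.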

The subject of test [11] is LNCaP. The test is described as follows: Increase in CDK6 expression in LNCaP cells at 50 nM after 72 hrs by Western blot analysis. The test is classed as functional, cell-based. The following applies: Homo sapiens. The gist of the method: as §2
The subject of test [12] is LNCaP. The test is described as follows: Induction of early apoptosis in LNCaP cells at 50 nM after 72 hrs relative to control by V-PE/7-AAD staining. It counts as functional, Homo sapiens. Summed up: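 Sub-confluent LNCaP cells given 50 nM or vehicle for 72 h, trypsinized, washed in cold PBS, stained with annexin V-PE and 7-AAD for 15 min in the dark, analysed by flow cytometry. Early apoptosis = annexin V-positive only. Reported as fold over control ± SEM; ANOVA.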

For test [13], the system named is LNCaP. The test is described as follows: Decrease in Cyclin E expression in LNCaP cells at 50 nM after 72 hrs by Western blot analysis. The test is classed as functional, cell-based. The following applies: Homo sapiens. The gist of the method: as §2
In test [14] the test system is LNCaP. As to the kind of experiment: Decrease in Bcl2 expression in LNCaP cells at 50 nM after 72 hrs by Western blot analysis. The test is classed as functional, cell-based. The following applies: Homo sapiens. Summed up: as §2
Test [15] has as its system LNCaP. As to the kind of experiment: Increase in p21 expression in LNCaP cells at 50 nM after 72 hrs relative to control by Western blot analysis. The test is classed as functional, Homo sapiens. Summed up: as §2
Test [16] concerns LNCaP. As to the kind of experiment: Cell cycle arrest in LNCaP cells by accumulation at G1/S phase at 50 nM after 72 hrs by PI staining. It counts as functional, cell-based. The following applies: Homo sapiens. The gist of the method:
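Sub-confluent LNCaP cells given vehicle (ethanol) or 50 nM for 72 h. Cells fixed in ice-cold 70% ethanol at 4 °C for ≥30 min, then stained with PI (10 μg/mL) plus RNase A (100 μg/mL) for 30 min in the dark. Phase distribution read by flow cytometry. Mean of three independent experiments ± SEM.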

The test system of test [17] is LNCaP. The test is described as follows: Increase in bax expression in LNCaP cells at 50 nM after 72 hrs by Western blot analysis. The test is classed as functional, cell-based. Particulars: Homo sapiens. Summed up:
as §2

The subject of test [18] is LNCaP. As to the kind of experiment: Inhibition of CDK2 expression in LNCaP cells at 50 nM after 72 hrs by Western blot analysis. The test is classed as functional, cell-based. Particulars: Homo sapiens. Summed up: as §2
Test [19] has as its system LNCaP. As to the kind of experiment: Inhibition of cyclin D1 expression in LNCaP cells at 50 nM after 72 hrs by Western blot analysis. It counts as functional, cell-based. The following applies: Homo sapiens. Summed up: as §2
Test [20] deals with LNCaP. The test is described as follows: Decrease in CDK4 expression in LNCaP cells at 50 nM after 72 hrs by Western blot analysis. More on the design: scale not given: the % may be the effect or the level left. The test is classed as functional, Homo sapiens. Summed up:
as §2

With `COc1cccc2c1C(=O)c1c(O)c3c(c(O)c1C2=O)C[C@@](O)(C(=O)CO)C[C@@H]3O[C@H]1C[C@H](N)[C@H](O)[C@H](C)O1` [DOXORUBICIN], the result in the test with LNCaP [1] and in the test with LNCaP [5] was Active. Further, the concentration for 50% growth inhibition (GI50) in the test on LNCaP [2] amounted to 0.0453 µM; in the test with TRAMP-C1A, 0.0204 µM; in the test with TRAMP-C2H [4] it was 0.0158 µM. The compound also registered an inhibition at 0.1 µM with LNCaP [3] of 69%.

For `C[C@H]1[C@@H](CC(CNc2ccccc2)C[C@H]2O[C@@H]3O[C@@]4(C)CC[C@H]5[C@H](C)CC[C@@H]([C@H]2C)[C@@]35OO4)O[C@@H]2O[C@@]3(C)CC[C@H]4[C@H](C)CC[C@@H]1[C@@]24OO3` (stereo not given in full), the GI50 with LNCaP [2] came to 0.0179 µM; in the test with TRAMP-C1A, 0.018 µM; in the test on TRAMP-C2H [4] it was 0.017 µM. Besides, the result in the test with LNCaP [6] was inactive. For the same compound, the Activity in the test with LNCaP [7] is listed as above 90%; in the test with LNCaP [9] it was 6.5; in the test on TRAMP-C2H [10], above 90%; with LNCaP [12] it was 4; in the test with LNCaP [15], 9; in the test on LNCaP [20], 10%. Also, the result (in test [8]; with LNCaP [11]; in the test with LNCaP [13]; in the test on LNCaP [14]; in the test with LNCaP [16]; with LNCaP [17]) was Active. The outcome in the test with LNCaP [18] and in the test with LNCaP [19] was Active. The inhibition at 0.1 µM with LNCaP [3] turned out to be 97%.

Take `CCOP(=O)(OCC)OCC(C[C@H]1O[C@@H]2O[C@@]3(C)CC[C@H]4[C@H](C)CC[C@@H]([C@H]1C)[C@@]24OO3)C[C@H]1O[C@@H]2O[C@@]3(C)CC[C@H]4[C@H](C)CC[C@@H]([C@H]1C)[C@@]24OO3` (stereo not given in full): the GI50 in the test with LNCaP [2] amounted to 0.0363 µM; in the test on TRAMP-C1A, 0.0422 µM; with TRAMP-C2H [4], 0.0394 µM. In the test on LNCaP [6], the outcome was inactive. For the same compound, the result (in test [8]; in the test with LNCaP [13]; in the test on LNCaP [16]; with LNCaP [17]; in the test with LNCaP [18]; in the test with LNCaP [19]) was Active. The Activity with LNCaP [9] came to 6.5; with LNCaP [12], 4; in the test with LNCaP [15], 9; with LNCaP [20], 10%.

In the case of `C[C@H]1[C@@H](CC(COP(=O)(Oc2ccccc2)Oc2ccccc2)C[C@H]2O[C@@H]3O[C@@]4(C)CC[C@H]5[C@H](C)CC[C@@H]([C@H]2C)[C@@]35OO4)O[C@@H]2O[C@@]3(C)CC[C@H]4[C@H](C)CC[C@@H]1[C@@]24OO3` (stereo not given in full), the results for the GI50 with LNCaP [2], in the test on TRAMP-C1A and with TRAMP-C2H [4] were 0.0344 µM, 0.0319 µM and 0.0448 µM, respectively. Further, the outcome in the test on LNCaP [6] was inactive. The result (in test [8]; with LNCaP [11]; in the test with LNCaP [13]; with LNCaP [14]; in the test on LNCaP [16]; in the test with LNCaP [17]) was Active. Moreover, the result with LNCaP [18] and in the test with LNCaP [19] was Active. Moreover, the Activity with LNCaP [9] is on record as 6.5; in the test with LNCaP [12], 4; in the test with LNCaP [15], 9; with LNCaP [20], 10%.
